Data published in ChEMBL document CHEMBL4270660, “Design, synthesis, and systematic evaluation of 4-arylpiperazine- and 4-benzylpiperidine napthyl ethers as inhibitors of monoamine neurotransmitters reuptake” (Bioorg Med Chem, 2018).
Calls of active or inactive are those of the source. The rule behind the calls is not given here.

Assays:
[1] = biological target: T1, Sodium-dependent serotonin transporter (Homo sapiens, UniProt P31645); assay: Inhibition of [3H]serotonin uptake at human SERT expressed in HEK293 cells after 15 to 20 mins by microbeta scintillation counting method; assay type: cell-based
Target sequence in this assay (P31645 whole entry): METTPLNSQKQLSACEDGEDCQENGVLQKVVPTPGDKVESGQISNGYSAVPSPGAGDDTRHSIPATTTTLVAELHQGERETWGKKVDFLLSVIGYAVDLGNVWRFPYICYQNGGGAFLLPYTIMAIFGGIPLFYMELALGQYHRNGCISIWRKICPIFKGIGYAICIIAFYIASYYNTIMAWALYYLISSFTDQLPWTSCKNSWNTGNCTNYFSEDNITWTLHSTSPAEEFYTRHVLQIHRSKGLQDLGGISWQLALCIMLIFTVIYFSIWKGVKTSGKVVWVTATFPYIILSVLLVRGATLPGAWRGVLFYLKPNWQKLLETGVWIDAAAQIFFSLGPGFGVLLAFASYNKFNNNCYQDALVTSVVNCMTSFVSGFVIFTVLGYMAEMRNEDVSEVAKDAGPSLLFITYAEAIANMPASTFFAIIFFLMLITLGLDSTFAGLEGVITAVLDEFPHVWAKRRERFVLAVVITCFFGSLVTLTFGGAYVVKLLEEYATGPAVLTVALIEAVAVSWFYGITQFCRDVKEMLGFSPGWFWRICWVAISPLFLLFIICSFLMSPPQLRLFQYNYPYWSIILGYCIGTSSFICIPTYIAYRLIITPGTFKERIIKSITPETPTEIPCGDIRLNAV

[2] = biological target: T2, Sodium-dependent noradrenaline transporter (Homo sapiens, UniProt P23975); assay: Inhibition of [3H]norepinephrine uptake at human NET expressed in HEK293 cells at 10 uM after 15 to 20 mins by microbeta scintillation counting method; assay type: cell-based
T2 sequence (P23975 whole entry): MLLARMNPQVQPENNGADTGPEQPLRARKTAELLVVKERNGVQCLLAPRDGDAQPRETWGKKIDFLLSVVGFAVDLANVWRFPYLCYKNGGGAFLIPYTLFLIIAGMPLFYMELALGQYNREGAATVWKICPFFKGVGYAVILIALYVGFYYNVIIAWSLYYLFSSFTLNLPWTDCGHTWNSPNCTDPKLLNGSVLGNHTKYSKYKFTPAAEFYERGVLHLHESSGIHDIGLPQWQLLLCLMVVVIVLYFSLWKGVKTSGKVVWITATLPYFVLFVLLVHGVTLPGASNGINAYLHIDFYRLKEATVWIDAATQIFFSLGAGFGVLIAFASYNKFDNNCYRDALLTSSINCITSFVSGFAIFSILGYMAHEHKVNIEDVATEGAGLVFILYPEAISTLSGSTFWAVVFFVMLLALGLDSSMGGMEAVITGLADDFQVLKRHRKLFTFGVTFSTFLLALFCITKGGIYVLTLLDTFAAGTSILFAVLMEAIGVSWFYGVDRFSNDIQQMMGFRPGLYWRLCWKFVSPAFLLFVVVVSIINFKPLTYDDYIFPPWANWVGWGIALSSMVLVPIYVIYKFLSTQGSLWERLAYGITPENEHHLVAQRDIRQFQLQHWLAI
Method in brief: (§1)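 HEK-293 cells transfected with the human transporter (DAT or NET) were given the radiolabeled substrate, [³H]-DA for DAT or [³H]-NE for NET, at 20 nM in the assay. Uptake was measured by liquid scintillation counting. Reference inhibitors were venlafaxine HCl, bupropion and GBR12909. Single-concentration lines are percent reuptake inhibition at the stated concentration.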

[3] = biological target: T1, Sodium-dependent serotonin transporter; settings: HEK293, at 1 µM
Target sequence in this assay (P31645 whole entry, looked up): as the sequence (P31645 whole entry) above

[4] = biological target: T2, Sodium-dependent noradrenaline transporter; assay: Inhibition of [3H]norepinephrine uptake at human NET expressed in HEK293 cells after 15 to 20 mins by microbeta scintillation counting method; assay type: cell-based
Method in brief: as §1, with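 “counting.” for “counting. Reference inhibitors were venlafaxine HCl, bupropion and GBR12909.”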

[5] = biological target: T1, Sodium-dependent serotonin transporter; assay: Inhibition of [3H]serotonin uptake at SERT (unknown origin)
Method in brief: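 Human serotonin transporter (hSERT) expressed by transfection in HEK-293 cells. [³H]-5-HT at 20 nM, with uptake radioactivity counted by liquid scintillation. Percent reuptake inhibition measured at 1 µM and 10 µM, plus IC50 determination.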
Target sequence in this assay (P31645 whole entry): as above

[6] = biological target: T3, Sodium-dependent dopamine transporter (Homo sapiens, UniProt Q01959); assay: Inhibition of [3H]dopamine uptake at DAT (unknown origin)
T3 sequence (Q01959 whole entry): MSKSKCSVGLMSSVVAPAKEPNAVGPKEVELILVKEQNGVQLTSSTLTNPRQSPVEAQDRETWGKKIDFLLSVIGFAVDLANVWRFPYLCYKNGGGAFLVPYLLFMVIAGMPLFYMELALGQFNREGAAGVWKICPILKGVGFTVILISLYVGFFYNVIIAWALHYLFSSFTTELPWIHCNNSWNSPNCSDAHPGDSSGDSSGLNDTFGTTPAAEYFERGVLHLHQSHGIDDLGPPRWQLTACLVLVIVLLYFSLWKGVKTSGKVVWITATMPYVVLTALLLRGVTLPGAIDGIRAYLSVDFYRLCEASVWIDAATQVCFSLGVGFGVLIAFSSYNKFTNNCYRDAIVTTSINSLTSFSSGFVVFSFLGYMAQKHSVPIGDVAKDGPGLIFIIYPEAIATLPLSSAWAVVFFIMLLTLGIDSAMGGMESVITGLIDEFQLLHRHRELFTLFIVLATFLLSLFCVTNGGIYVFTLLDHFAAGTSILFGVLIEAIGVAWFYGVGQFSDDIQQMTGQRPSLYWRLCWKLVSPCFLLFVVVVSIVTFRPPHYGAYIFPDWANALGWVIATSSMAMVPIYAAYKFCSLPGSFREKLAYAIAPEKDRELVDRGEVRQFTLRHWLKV
Method in brief: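 HEK-293 cells transfected with human dopamine transporter (hDAT). Uptake of [³H]-DA at 20 nM, measured by liquid scintillation counting. Test compounds screened as % reuptake inhibition at 1 µM and 10 µM, and IC50 values determined.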

[7] = biological target: T3, Sodium-dependent dopamine transporter; assay: Inhibition of [3H]dopamine uptake at human DAT expressed in HEK293 cells at 1 uM after 15 to 20 mins by microbeta scintillation counting method; assay type: cell-based; method in brief: as §1
[8] = biological target: T2, Sodium-dependent noradrenaline transporter; assay: Inhibition of [3H]norepinephrine uptake at NET (unknown origin)
Method in brief: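 HEK-293 cells transfected with human norepinephrine transporter (hNET). [³H]-NE at 20 nM as substrate, with uptake read by liquid scintillation counting. Reuptake inhibition recorded at 1 µM and 10 µM test compound, and IC50 derived.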

[9] = biological target: T3, Sodium-dependent dopamine transporter; assay: Inhibition of [3H]dopamine uptake at human DAT expressed in HEK293 cells after 15 to 20 mins by microbeta scintillation counting method; assay type: cell-based; method in brief: as §1
[10] = biological target: T2, Sodium-dependent noradrenaline transporter; settings: HEK293, 1 uM

SMILES: Fc1ccc(C(OCCN2CCN(c3ccccn3)CC2)c2ccc(F)cc2)cc1
- IC50 [1]: 570 nM

SMILES: Cc1cccc(C)c1N1CCN(CCCCOc2ccc3ccccc3c2)CC1
- inhibition [2]: 74.4%
- inhibition [3]: 38.3%

SMILES: FC(F)(F)c1ccc(N2CCN(CCCCOc3ccc4ccccc4c3)CC2)cc1
- inhibition [2]: 68.3%
- IC50 [1]: 680 nM
- inhibition [3]: 59.2%
- IC50 [4]: 20500 nM

SMILES: O=C(NCCCN1CCC(Cc2ccccc2)CC1)c1ccc2ccccc2c1
- IC50 [5]: 100 nM
- IC50 [6]: > 10000 nM

SMILES: Clc1cccc(N2CCN(CCCCOc3ccc4ccccc4c3)CC2)c1
- inhibition [2]: 63.7%
- inhibition [3]: 27.5%

SMILES: Clc1cccc(N2CCN(CCCOc3ccc4ccccc4c3)CC2)c1Cl
- inhibition [2]: 45%
- inhibition [3]: 37.5%

SMILES: c1ccc(N2CCN(CCCOc3ccc4ccccc4c3)CC2)cc1
- inhibition [2]: 79.6%
- inhibition [3]: 27%

SMILES: Fc1ccc(N2CCN(CCOc3ccc4ccccc4c3)CC2)cc1
- inhibition [2]: 80.8%
- IC50 [1]: 2800 nM
- inhibition [3]: 60.5%
- IC50 [4]: 5130 nM
- inhibition [7]: 35.6%

SMILES: c1cnc(N2CCN(CCCCOc3ccc4ccccc4c3)CC2)nc1
- inhibition [2]: 31%
- inhibition [3]: 32%

SMILES: FC(F)(F)c1ccc(N2CCN(CCOc3ccc4ccccc4c3)CC2)cc1
- inhibition [2]: 23.1%
- inhibition [3]: 8.2%
- inhibition [7]: 31.3%

SMILES: c1ccc(N2CCN(CCCOc3ccc4ccccc4c3)CC2)nc1
- inhibition [2]: 68.7%
- inhibition [3]: 46.2%

SMILES: COc1ccccc1N1CCN(CCCCOc2ccc3ccccc3c2)CC1
- inhibition [2]: 68%
- IC50 [1]: 5160 nM
- inhibition [3]: 51.3%
- IC50 [4]: 29700 nM

SMILES: Brc1ccc(N2CCN(CCCOc3ccc4ccccc4c3)CC2)cc1
- inhibition [2]: 80%
- IC50 [1]: 830 nM
- inhibition [3]: 54.9%
- IC50 [4]: 2850 nM

SMILES: Clc1cccc(N2CCN(CCOc3ccc4ccccc4c3)CC2)c1Cl
- inhibition [2]: 20%
- inhibition [3]: 26.7%
- inhibition [7]: inactive

SMILES: c1ccc(CC2CCN(CCCOc3ccc4ccccc4c3)CC2)cc1
- inhibition [2]: 92.2%
- IC50 [1]: 990 nM
- inhibition [3]: 51%
- IC50 [4]: 2540 nM

SMILES: COc1ccccc1N1CCN(CCCOc2ccc3ccccc3c2)CC1
- inhibition [2]: 85.3%
- IC50 [1]: 1040 nM
- inhibition [3]: 56.4%
- IC50 [4]: 1200 nM

SMILES: c1cnc(N2CCN(CCCOc3ccc4ccccc4c3)CC2)nc1
- inhibition [2]: 47.3%
- inhibition [3]: 23.8%

SMILES: c1ccc(C2CCN(CCCn3nnnc3C(c3ccccc3)c3ccccc3)CC2)cc1
- IC50 [8]: 510 nM
- IC50 [5]: > 10000 nM
- IC50 [6]: 90 nM

SMILES: Fc1ccc(N2CCN(CCCCOc3ccc4ccccc4c3)CC2)cc1
- inhibition [2]: 74.3%
- IC50 [1]: 3150 nM
- inhibition [3]: 71%
- IC50 [4]: 3710 nM

SMILES: Fc1cccc(F)c1N1CCN(CCCn2nnnc2C(c2ccccc2)c2ccccc2)CC1
- IC50 [1]: > 10000 nM

SMILES: c1ccc(CC2CCN(CCCCOc3ccc4ccccc4c3)CC2)cc1
- inhibition [2]: 80.7%
- inhibition [3]: 31.9%

SMILES: Clc1ccc(N2CCN(CCOc3ccc4ccccc4c3)CC2)c(Cl)c1
- inhibition [2]: 47.3%
- inhibition [3]: 61.4%
- inhibition [7]: 48.5%

SMILES: Brc1ccc(N2CCN(CCOc3ccc4ccccc4c3)CC2)cc1
- inhibition [2]: 52.8%
- inhibition [3]: 9%
- inhibition [7]: 19%

SMILES: c1ccc(N2CCN(CCCCOc3ccc4ccccc4c3)CC2)nc1
- inhibition [2]: 59%
- inhibition [3]: 45.3%

SMILES: O=C(NCCCN1CCN(c2cccc(Cl)c2Cl)CC1)c1ccc2ccccc2c1
- IC50 [9]: > 10000 nM

SMILES: c1ccc(N2CCN(CCOc3ccc4ccccc4c3)CC2)nc1
- inhibition [2]: 66%
- IC50 [1]: 1080 nM
- inhibition [3]: 54%
- IC50 [4]: 23800 nM
- inhibition [7]: inactive

SMILES: c1ccc(N2CCN(CCOc3ccc4ccccc4c3)CC2)cc1
- inhibition [2]: 28%
- inhibition [3]: 7.2%
- inhibition [7]: 9%

SMILES: c1cnc(N2CCN(CCOc3ccc4ccccc4c3)CC2)nc1
- inhibition [3]: 57%
- inhibition [7]: inactive

SMILES: Clc1ccc(N2CCN(CCOc3ccc4ccccc4c3)CC2)cc1
- inhibition [2]: 28%
- inhibition [3]: 20.1%
- inhibition [7]: 2%

SMILES: Cc1cccc(C)c1N1CCN(CCOc2ccc3ccccc3c2)CC1
- inhibition [2]: 74.9%
- inhibition [3]: 24.6%
- inhibition [7]: 19%

SMILES: Brc1ccc(N2CCN(CCCCOc3ccc4ccccc4c3)CC2)cc1
- inhibition [2]: 66.3%
- IC50 [1]: 10700 nM
- inhibition [3]: 66.3%
- IC50 [4]: 25900 nM

SMILES: COc1ccc(C(CN(C)C)C2(O)CCCCC2)cc1 (stereo unspecified)
- inhibition [10]: 52.6%

SMILES: c1ccc(N2CCN(CCCCOc3ccc4ccccc4c3)CC2)cc1
- inhibition [2]: 86.4%
- inhibition [3]: 41.2%

SMILES: Clc1ccc(N2CCN(CCCCOc3ccc4ccccc4c3)CC2)cc1
- inhibition [2]: 69.3%
- inhibition [3]: 49%

SMILES: Cc1cccc(C)c1N1CCN(CCCOc2ccc3ccccc3c2)CC1
- inhibition [2]: 86.5%
- inhibition [3]: 35.1%

SMILES: Clc1ccc(N2CCN(CCCOc3ccc4ccccc4c3)CC2)cc1
- inhibition [2]: 25.7%
- inhibition [3]: 28.4%

SMILES: Clc1cccc(N2CCN(CCOc3ccc4ccccc4c3)CC2)c1
- inhibition [2]: 83.1%
- IC50 [1]: 1860 nM
- inhibition [3]: 85.3%
- IC50 [4]: 5830 nM
- inhibition [7]: inactive

SMILES: CC(NC(C)(C)C)C(=O)c1cccc(Cl)c1 (stereo unspecified)
- inhibition [2]: 61.5%
- inhibition [7]: 78.3%

SMILES: c1ccc(CC2CCN(CCOc3ccc4ccccc4c3)CC2)cc1
- inhibition [3]: 12.1%
- inhibition [7]: inactive

SMILES: Clc1cccc(N2CCN(CCCCOc3ccc4ccccc4c3)CC2)c1Cl
- inhibition [2]: 60.7%
- inhibition [3]: 36.8%

SMILES: Clc1ccc(N2CCN(CCCCOc3ccc4ccccc4c3)CC2)c(Cl)c1
- inhibition [2]: 67.7%
- IC50 [1]: 4320 nM
- inhibition [3]: 51%
- IC50 [4]: 9740 nM

SMILES: Fc1ccc(N2CCN(CCCOc3ccc4ccccc4c3)CC2)cc1
- inhibition [2]: 23.3%
- inhibition [3]: 45.4%

SMILES: COc1ccccc1N1CCN(CCOc2ccc3ccccc3c2)CC1
- inhibition [2]: 21%
- inhibition [3]: 48.7%
- inhibition [7]: 19%
